Experimental data as given in ChEMBL document CHEMBL1139832, “Selective angiotensin II AT(2) receptor agonists devoid of the imidazole ring system” (Bioorg Med Chem, 2007).
pKi: −log10 of the molar value. The source made the active and inactive calls. The rule behind the calls is not given here.

Columns and labels:
[1] = target: T1, Type-1 angiotensin II receptor A (Rattus norvegicus, UniProt P25095); experiment: Displacement of [125I]Ang 2 from AT1 receptor in rat liver membranes; format: cell membranes, Membrane
T1 sequence (P25095 whole entry): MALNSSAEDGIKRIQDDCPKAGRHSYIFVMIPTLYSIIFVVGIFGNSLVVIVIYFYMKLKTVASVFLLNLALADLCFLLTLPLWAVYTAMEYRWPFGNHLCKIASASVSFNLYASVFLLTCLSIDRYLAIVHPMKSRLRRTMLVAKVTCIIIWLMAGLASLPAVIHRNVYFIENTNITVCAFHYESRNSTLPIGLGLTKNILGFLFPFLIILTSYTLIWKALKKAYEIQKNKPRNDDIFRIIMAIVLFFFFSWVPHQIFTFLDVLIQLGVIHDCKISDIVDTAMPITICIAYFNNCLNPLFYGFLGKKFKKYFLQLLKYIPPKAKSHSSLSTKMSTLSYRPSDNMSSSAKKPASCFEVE
Procedure, shortened: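 Rat liver membranes (5 mg original tissue) incubated with [125I]Ang II (0.03 nM) and varying test compound in 50 mM Tris–HCl pH 7.4, 100 mM NaCl, 10 mM MgCl2, 1 mM EDTA, 0.025% bacitracin, 0.2% BSA; 25 °C for 2 h. Filtered onto polyethylamine-soaked GF/B filters, gamma counting. Nonspecific binding with 1 µM Ang II; triplicate.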

[2] = Displacement of [125I]Ang 2 from AT2 receptor in pig uterus membranes; format: cell membranes, Sus scrofa, Membrane
Procedure, shortened: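 Porcine uterine myometrial membranes (10 mg original tissue), with 1 µM losartan to block AT1, incubated with [125I]Ang II (0.03 nM) and varying test compound in Tris–HCl pH 7.4 buffer with NaCl, MgCl2, EDTA, bacitracin and BSA; 25 °C, 1.5 h. Filtered, gamma counted. Nonspecific binding with 1 µM Ang II. Ki via Cheng–Prusoff (Kd 0.73 nM), one-site fit; triplicate.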

NG108-15 [3] = experiment: Induction of neurite outgrowth in NG108-15 cells at 0.1 uM after 3 days; format: functional, cell-based
Procedure, shortened: (§1)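 NG108-15 neuroblastoma×glioma cells (AT2 only; DMEM, 10% FBS, HAT) plated at 3.6·10⁴ cells/35 mm dish, then treated daily for 3 days, alone or with PD 123,319 added 30 min beforehand. Examined by phase-contrast microscopy.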

NG108-15 [4] = experiment: Induction of neurite outgrowth in NG108-15 cells at 1 nM after 3 days; format: functional, cell-based; procedure, shortened: as §1

pKi [1] | pKi [2] | Structure (SMILES) | Activity (NG108-15 [3]) | Activity (NG108-15 [4])
< 5.00 | 8.15 | CCCCOC(=O)NS(=O)(=O)c1sc(CC(C)C)cc1-c1ccc(CC(=O)N(C)C)cc1 | Active | 
< 5.00 | 7.10 | CCCCOC(=O)NS(=O)(=O)c1sc(CC(C)C)cc1-c1ccc(CC(=O)NC)cc1 |  | 
< 5.00 | < 5.00 | CCCCOC(=O)NS(=O)(=O)c1sc(CC(C)C)cc1-c1ccc(CN(C)C)cc1 |  | 
< 5.00 | 8.24 | CCCCOC(=O)NS(=O)(=O)c1sc(CC(C)C)cc1-c1ccc(CNC(C)=O)cc1 |  | 
< 5.00 | 6.44 | CCCCOC(=O)NS(=O)(=O)c1sc(CC(C)C)cc1-c1ccc(CC(=O)N(C)CCCC)cc1 |  | 
< 5.00 | < 5.00 | CCCCOC(=O)NS(=O)(=O)c1sc(CC(C)C)cc1-c1ccc(CN(C)CC#N)cc1 |  | 
< 5.00 | 7.92 | CCCCOC(=O)NS(=O)(=O)c1sc(CC(C)C)cc1-c1ccc(CN(C)C(=O)CCCC)cc1 |  | 
< 5.00 | 7.29 | CCCCOC(=O)NS(=O)(=O)c1sc(CC(C)C)cc1-c1ccc(CC(N)=O)cc1 |  | 
< 5.00 | 7.24 | CCCCOC(=O)NS(=O)(=O)c1sc(CC(C)C)cc1-c1ccc(CC(=O)Nc2ccc(C)cc2)cc1 |  | 
< 5.00 | 6.80 | CCCCCCNC(=O)Cc1ccc(-c2cc(CC(C)C)sc2S(=O)(=O)NC(=O)OCCCC)cc1 |  | 
< 5.00 | 8.51 | CCCCOC(=O)NS(=O)(=O)c1sc(CC(C)C)cc1-c1ccc(CN(C)C=O)cc1 |  | 
< 5.00 | 6.88 | CCCCOC(=O)NS(=O)(=O)c1sc(CC(C)C)cc1-c1ccc(CC(=O)N2CCSC2)cc1 |  | 
< 5.00 | 6.66 | CCCCOC(=O)NS(=O)(=O)c1sc(CC(C)C)cc1-c1ccc(CC(=O)NCc2ccccc2)cc1 |  | 
< 5.00 | 7.08 | CCCCOC(=O)NS(=O)(=O)c1sc(CC(C)C)cc1-c1ccc(CN(Cc2ccccc2)C(=O)CCCC)cc1 |  | 
< 5.00 | 8.01 | CCCCOC(=O)NS(=O)(=O)c1sc(CC(C)C)cc1-c1ccc(CN(C)C(=O)OCC)cc1 |  | 
< 5.00 | 8.55 | CCCCOC(=O)NS(=O)(=O)c1sc(CC(C)C)cc1-c1ccc(CN(C)OC)cc1 |  | Active
< 5.00 | 8.06 | CCCCOC(=O)NS(=O)(=O)c1sc(CC(C)C)cc1-c1ccc(CN(C)C(C)=O)cc1 |  | Active
< 5.00 | 6.90 | CCCCOC(=O)NS(=O)(=O)c1sc(CC(C)C)cc1-c1ccc(CN(CC)C(C)=O)cc1 |  | 

Second part, the compound before the results:

Structure (SMILES) | pKi [1] | pKi [2] | Activity (NG108-15 [3]) | Activity (NG108-15 [4])
CCCCOC(=O)NS(=O)(=O)c1sc(CC(C)C)cc1-c1ccc(CC(=O)N(Cc2ccccc2)Cc2ccccc2)cc1 | < 5.00 | 6.73 |  | 
CCCCOC(=O)NS(=O)(=O)c1sc(CC(C)C)cc1-c1csc(CN(C)C(C)=O)c1 | < 5.00 | < 5.00 |  | 
CCCCOC(=O)NS(=O)(=O)c1sc(CC(C)C)cc1-c1ccc(CN(CC)C(=O)c2cccs2)cc1 | < 5.00 | 6.86 |  | 
CCCCOC(=O)NS(=O)(=O)c1sc(CC(C)C)cc1-c1ccc(CC(=O)N(CC)Cc2ccccc2)cc1 | < 5.00 | 6.49 |  | 
CCCCOC(=O)NS(=O)(=O)c1sc(CC(C)C)cc1-c1ccc(CC(=O)N2CCOCC2)cc1 | < 5.00 | 6.91 |  | 
CCCCOC(=O)NS(=O)(=O)c1sc(CC(C)C)cc1-c1ccc(CN(C)C(C)=O)cn1 | < 5.00 | < 5.00 |  | 
CCCCOC(=O)NS(=O)(=O)c1sc(CC(C)C)cc1-c1ccc(CN(C(=O)c2ccccc2)c2ccc(C)cc2)cc1 | < 5.00 | 7.34 |  | 
CCCCOC(=O)NS(=O)(=O)c1sc(CC(C)C)cc1-c1ccc(CN(C)S(C)(=O)=O)cc1 | < 5.00 | 7.49 |  | 
CCCCOC(=O)NS(=O)(=O)c1sc(CC(C)C)cc1-c1ccc(CN(C(C)=O)c2ccc(C)cc2)cc1 | < 5.00 | 7.22 |  | 
CCCCOC(=O)NS(=O)(=O)c1sc(CC(C)C)cc1-c1ccc(CN(Cc2cccnc2)C(=O)c2ccccc2)cc1 | < 5.00 | 6.39 |  | 
CCCCOC(=O)NS(=O)(=O)c1sc(CC(C)C)cc1-c1ccc(CC(=O)N(c2ccccc2)c2ccccc2)cc1 | < 5.00 | 6.66 |  | 
CCCCOC(=O)NS(=O)(=O)c1sc(CC(C)C)cc1-c1ccc(CN(Cc2ccccc2)C(C)=O)cc1 | < 5.00 | 6.70 |  | 
CCCCOC(=O)NS(=O)(=O)c1sc(CC(C)C)cc1-c1ccc(CN(Cc2cccnc2)C(C)=O)cc1 | < 5.00 | 7.23 |  | 
CCCCOC(=O)NS(=O)(=O)c1sc(CC(C)C)cc1-c1ccc(CN(C)C(C)=O)o1 | < 5.00 | 8.04 |  | Active
